Test results taken from ChEMBL document CHEMBL1649550, “Antibacterial properties and mode of action of a short acyl-lysyl oligomer” (2009).
Activity calls are given as the source filed them. No cut-off for these calls is given here.

These compounds were tested on Staphylococcus aureus (assay: Antibacterial activity against Staphylococcus aureus ATCC 29213 assessed as disruption of plasma membrane permeability at 4 times MIC by ethidium bromide uptake assay).
Type: functional, organism-based
In short: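 S. aureus grown overnight in LB at 37°C to OD620 of 1, washed twice in PBS and resuspended in PBS with 0.5% glucose, then 10 min at 37°C. Cells added to EtBr (final 1.0 μg/ml) with compound (serial twofold concentrations), Triton 0.01% final, or antibiotic at 4× MIC. Fluorescence followed over time (ex 530, em 645 nm).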
For `O=C(O)c1cn(C2CC2)c2cc(N3CCNCC3)c(F)cc2c1=O`, the Activity was “inactive”.
GENTAMICIN was tested, and the Activity was “inactive”.
`CN(C)[C@@H]1C(O)=C(C(N)=O)C(=O)[C@@]2(O)C(O)=C3C(=O)c4c(O)cccc4[C@@](C)(O)[C@H]3C[C@@H]12` was tested, and the Activity was “inactive”.
